This note sets out measurements from PubChem BioAssay AID623982 (Broad Institute, 2012).

Values joined by “and” are separate entries in the source; they are usually repeats but may differ in a detail not shown here. Equal entries are not always repeated. Active and inactive are the calls of the source.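 How the source made its calls: active means compounds cutting fungal growth signal with fitted half-effect dose at most twice the top valid dose; inconclusive means flat curve at 30 to 70% inhibition, or poor fit; inactive means the rest.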

For the first test, the system named is C. albicans CaCi-17 growth, Alamar Blue fluorescence, 48 h. As to the kind of experiment: C. albicans CaCi-17 antifungal growth inhibitors – CaCi-17 strain, retest, dry powder, set 3, dose response (AID 623982).
Conditions: not given
Summed up: (§1)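 Medium: buffered RPMI / Times: 48 h exposure, 37 °C, humidified, static / Detection: Alamar Blue fluorescence, 2 h dye incubation / Evaluation: growth inhibition indicated by fluorescence signal loss / Control set: amphotericin B at 10 µM as positive control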
For orientation: AC50 means the midpoint of the concentration-response curve, whichever way the signal moves. For the compound `CC1/C=C/C=C\C=C\C=C\C=C\C=C\C=C\C(O[C@H]2OC(C)C(O)C(N)C2O)CC2OC(O)(CC(O)CC(O)C(O)CCC(O)CC(O)CC(=O)OC(C)C(C)C1O)CC(O)C2C(=O)O` (stereo partly specified), the half-maximal activity concentration (AC50) was 83.8 nM. The same measure, in the same setting: to `CCOC(=O)N1C(=O)C2(CCCCC2)N(c2ccc(F)cc2)C1=S` belongs 783 nM.

Tested on in another test: not listed separately
The test is described as above. The settings on record: C. albicans CaCi-17 growth, Alamar Blue fluorescence, 48 h; at 3 µM (top of the series). Summed up:
as §1
(In general: The colour change of resazurin is a common sign of viable cells or microbes.)
As to `CCOC(=O)N1C(=O)C2(CCCCC2)N(c2ccc(C)cc2)C1=S`, the activity change, negative = inhibition is 100% (inactive) and 85.9% (inactive).

As to `CCOC(=O)N1C(=O)C2(CCCCC2)N(c2ccccc2)C1=S`, the activity change, negative = inhibition was 104% (inactive). Same read-out and setting: then `CCOC(=O)N1C(=O)C2(CCCCC2)N(c2cccc(C)c2)C1=S`, with 70.9% (inactive); and `C/C=C/[C@@H]1[C@H]2C[C@@H](C)CC[C@@H]2C(C)=C[C@H]1C(=O)c1c(O)c(-c2ccc(O)cc2)c[nH]c1=O`, with 54.1% (inactive).
